From ChEMBL document CHEMBL4033777, “Next-Generation Hypoxic Cell Radiosensitizers: Nitroimidazole Alkylsulfonamides” (J Med Chem, 2018)
≈ marks a conversion by molar mass, not a printed value. Blank lines part the entries; values can stand above or below the compound they belong to.

Key:
[1] = system: HCT-116; assay: (§1) Hypoxia radiosensitization activity in human HCT116 cells assessed as survival ratio by measuring ratio of cell survival with radiation in absence to presence of compound at 0.52 mM preincubated for 1 hr followed by 6 to 29 Gy irradiation measured after 10 days by methylene blue staining-based cell counting method; type: functional
[2] = system: HCT-116; assay: as §1, with “method relative to misonidazole” for “method”; type: functional
[3] = system: HCT-116; assay: Cytotoxicity against human HCT116 cells at anoxic IC50 incubated for 1 hr at 21 degC by clonogenic survival assay; conditions: hct-116, 1 h
[4] = Solubility of the compound in alphaMEM containing 5% FCS and 1% DMSO by HPLC analysis; type: physicochemical
In short: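 Saturated drug solutions were incubated at 37 °C in αMEM with 5% FCS and 1% DMSO. Dissolved drug was quantified by HPLC.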

[5] = system: HCT-116; assay: Cytotoxicity against human HCT116 cells incubated for 4 hrs under anaerobic condition measured after 5 days by sulforhodamine B assay; type: functional, cell-based
In short: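 STR-authenticated, mycoplasma-free HCT116 cells in αMEM + 5% FCS were seeded at 700 cells/well and allowed 2 h to attach. Drug was added from DMSO stocks (<1% DMSO) in serial 3-fold dilutions for 4 h, oxic or anoxic (Pd-catalyst anaerobic chamber, medium pre-equilibrated ≥3 days). After washing, cells regrew for 5 days before SRB staining and IC50 determination.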

[6] = system: HCT-116; assay: Hypoxic cytotoxicity ratio of IC50 for human HCT116 cells under oxic condition to IC50 for human HCT116 cells under anoxic condition
In short: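 HCT116 cells, 700 per well and attached 2 h, got a 4 h exposure to 3-fold serial dilutions (<1% DMSO) under air or in a Pd-catalyst anaerobic chamber with pre-equilibrated medium. Cells were washed, regrown 5 days, and stained with sulforhodamine B to give IC50. HCR = oxic IC50 / anoxic IC50.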

[7] = system: HCT-116; assay: Hypoxia radiosensitization activity in human HCT116 cells assessed as sensitizer enhancement ratio by measuring ratio of radiation dose for 1% survival in absence to presence of compound at 1 mM […] measured after 10 days by methylene blue staining-based cell counting method; type: functional
[8] = system: HCT-116; assay: as §1, with “with 15 Gy” for “with”, “anoxic IC50” for “0.52 mM”, “15” for “6 to 29”; type: functional
In short: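 Anoxic HCT116 cells were seeded at 10^5/well and treated at the anoxic IC50 concentration for 1 h at room temperature. They were irradiated with 15 Gy (60Co, ~2 Gy/min) in a sealed steel box, then plated clonogenically. Colonies of >50 cells were counted […]. SR15 = survival with radiation / survival with drug + radiation.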

[9] = system: HCT-116; assay: (§2) Hypoxia radiosensitization activity in human HCT116 cells assessed as sensitizer enhancement ratio by measuring ratio of radiation dose for 1% survival in absence to presence of compound at 1 mM preincubated for 1 hr followed by irradiation measured after 10 days by methylene blue staining-based cell counting method relative to misonidazole; type: functional
[10] = system: HCT-116; assay: as §1, with “1” for “0.52”; type: functional
[11] = system: HCT-116; assay: as §1, with “1” for “0.52”, “method relative to misonidazole” for “method”; type: functional
[12] = system: Mus musculus; assay: Drug level in NIH-III mouse assessed as maximum achievable dose at 10 ml/kg, iv; type: ADME; conditions: in vivo
In short: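 Non-tumor-bearing female NIH-III mice (~20 g) received freshly prepared solutions i.v. at 10 mL/kg in 0.9% saline with 1% DMSO, or saline with 2 molar equivalents NaHCO3 for phosphate prodrugs. MAD was the maximum dose that dissolved in the injection volume.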

[13] = system: Plasma; assay: Cmax in plasma of NIH-III mouse xenografted with human HCT116 cells at 2.20 mmol/kg, iv administered as single dose by HPLC analysis; type: ADME, organism-based; design: dose 2.2 mmol/kg, route intravenous; conditions: in vivo
In short: (§3)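 Female NIH-III mice bearing subcutaneous HCT116 xenografts (10^6 cells inoculated). At ca. 300 mm3 tumor size, a single i.v. dose was given at the MAD or 75% of the MTD. Vehicle was 0.9% saline with 1% DMSO, or saline with 2 molar equivalents NaHCO3 for phosphate prodrugs. Plasma and tumor were sampled at multiple times by cardiac puncture and excision, assayed by HPLC, and analysed noncompartmentally.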

[14] = Tmax in plasma of NIH-III mouse xenografted with human HCT116 cells at 2.20 mmol/kg, iv administered as single dose by HPLC analysis; type: ADME, organism-based; conditions: 2.2 mmol/kg
In short: (§4)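 Female NIH-III mice bearing subcutaneous HCT116 tumors (10^6 cells; ~300 mm3) got a single i.v. dose at the MAD or 75% of the MTD. Vehicle was saline with 1% DMSO, or saline with 2 equivalents of NaHCO3 for the phosphates. Plasma and tumor were sampled at multiple times by cardiac puncture and excision, drug was measured by HPLC, and Tmax came from noncompartmental analysis.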

[15] = Cmax in tumor of NIH-III mouse xenografted with human HCT116 cells at 2.20 mmol/kg, iv administered as single dose by HPLC analysis; type: ADME, organism-based, Neoplasm; design: dose 2.2 mmol/kg, route intravenous; conditions: in vivo; in short: as §3
[16] = Tmax in tumor of NIH-III mouse xenografted with human HCT116 cells at 2.20 mmol/kg, iv administered as single dose by HPLC analysis; type: ADME, organism-based, Neoplasm; conditions: 2.2 mmol/kg; in short: as §4
[17] = system: HCT-116; assay: In vivo hypoxia radiosensitization activity in human HCT116 cells xenografted in NIH-III mouse assessed as survival ratio by measuring ratio of cell survival with 12.5 Gy radiation in absence to presence of compound at 2.20 mmol/kg, iv pretreated as single dose for 10 mins followed by irradiation measured after 18 hrs by excision assay; type: functional
[18] = Electrophilicity of the compound in pH 7 phosphate buffer assessed as one-electron reduction potential
In short: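 The one-electron reduction potential was set by pulse radiolysis equilibria at pH 7.0 (2.5 mM phosphate), established within 20 µs against benzylviologen, methylviologen or triquat. ΔE came from equilibrium constants via the Nernst equation, at three concentration ratios and 22 ± 2 °C.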

[19] = system: Mus musculus; assay: Toxicity in NIH-III mouse xenografted with human HCT116 cells assessed as change in body weight with 12.5 Gy radiation at 2.20 mmol/kg, iv administered as single dose; conditions: in vivo
[20] = system: HCT-116; assay: as §2, with “at 2.76” for “at 1”, “method” for “method relative to misonidazole”; type: functional
[21] = system: HCT-116; assay: as §2, with “at 2.76” for “at 1”; type: functional
[22] = system: HCT-116; assay: as §1, with “2.76” for “0.52”; type: functional
[23] = system: HCT-116; assay: as §1, with “2.76” for “0.52”, “method relative to misonidazole” for “method”; type: functional
[24] = system: HCT-116; assay: as §2, with “at 4.39” for “at 1”, “method” for “method relative to misonidazole”; type: functional
[25] = system: HCT-116; assay: as §2, with “at 4.39” for “at 1”; type: functional
[26] = system: HCT-116; assay: as §1, with “4.39” for “0.52”; type: functional
[27] = system: HCT-116; assay: as §1, with “4.39” for “0.52”, “method relative to misonidazole” for “method”; type: functional
[28] = system: HCT-116; assay: as §2, with “at 0.82” for “at 1”; type: functional
[29] = system: HCT-116; assay: as §2, with “at 0.82” for “at 1”, “method” for “method relative to misonidazole”; type: functional
[30] = system: HCT-116; assay: as §1, with “0.82” for “0.52”; type: functional
[31] = system: HCT-116; assay: as §1, with “0.82” for “0.52”, “method relative to misonidazole” for “method”; type: functional
[32] = system: HCT-116; assay: as §1, with “2.86” for “0.52”; type: functional
[33] = system: HCT-116; assay: as §1, with “2.86” for “0.52”, “method relative to misonidazole” for “method”; type: functional

SMILES: COCCNS(=O)(=O)Cn1cnc([N+](=O)[O-])c1
- Ratio [1]: 1.3
- fold change (FC) [2]: 0.44
- Activity [3]: Non-Toxic

SMILES: O=C(Cn1ccnc1[N+](=O)[O-])NCCO [ETANIDAZOLE]
- solubility [4]: > 200 mM
- IC50 [5]: 1000 µM
- Ratio IC50 [6]: 19
- Ratio [7]: 1.339
- Ratio [8]: 7
- fold change (FC) [9]: 0.95
- Ratio [10]: 4.6
- fold change (FC) [11]: 0.75
- Drug uptake [12]: 2.2 mmol/kg
- Cmax [13]: 3640 µM
- Tmax [14]: 5 min
- Cmax [15]: 800 µM
- Tmax [16]: 5 min
- Ratio [17]: 8
- Activity [18]: -388 mV
- Activity [3]: Non-Toxic
- Activity [19]: Non-Toxic

- solubility [4]: > 55.2 mM
SMILES: Cc1ncc([N+](=O)[O-])n1CCS(=O)(=O)NCCCN1CCOCC1
- IC50 [5]: 2800 µM
- Ratio IC50 [6]: 0.8
- Ratio [8]: 8
- Ratio [20]: 1.68
- fold change (FC) [21]: 1.2
- Ratio [22]: 28
- fold change (FC) [23]: 3.96
- Activity [3]: Non-Toxic

- solubility [4]: 24.4 mM (≈ 6.79 mg/mL)
SMILES: COCCNS(=O)(=O)CCn1cncc1[N+](=O)[O-]
- IC50 [5]: 4400 µM
- Ratio IC50 [6]: 2.5
- Ratio [8]: 122
- Ratio [24]: 1.56
- fold change (FC) [25]: 1.08
- Ratio [26]: 26
- fold change (FC) [27]: 2.23
- Activity [18]: -450 mV
- Activity [3]: Non-Toxic

- solubility [4]: 46.8 mM (≈ 14.3 mg/mL)
SMILES: Cc1ncc([N+](=O)[O-])n1CCS(=O)(=O)NCCN(C)C
- fold change (FC) [28]: 1.06
- IC50 [5]: 800 µM
- Ratio IC50 [6]: 6
- Ratio [8]: 11
- Ratio [29]: 1.57
- Ratio [30]: 14.9
- fold change (FC) [31]: 1.51
- Activity [3]: Non-Toxic

SMILES: COCCNS(=O)(=O)CCn1c([N+](=O)[O-])cnc1C
- Ratio [32]: 4.8
- fold change (FC) [33]: 0.58
- Activity [3]: Non-Toxic
